The text below walks through data of ChEMBL document CHEMBL2150980 (Eur J Med Chem, 2012).

For assay [1], the target named is T1, Alpha-1A adrenergic receptor (Cavia porcellus) (UniProt Q9WU25).
T1 sequence (whole entry): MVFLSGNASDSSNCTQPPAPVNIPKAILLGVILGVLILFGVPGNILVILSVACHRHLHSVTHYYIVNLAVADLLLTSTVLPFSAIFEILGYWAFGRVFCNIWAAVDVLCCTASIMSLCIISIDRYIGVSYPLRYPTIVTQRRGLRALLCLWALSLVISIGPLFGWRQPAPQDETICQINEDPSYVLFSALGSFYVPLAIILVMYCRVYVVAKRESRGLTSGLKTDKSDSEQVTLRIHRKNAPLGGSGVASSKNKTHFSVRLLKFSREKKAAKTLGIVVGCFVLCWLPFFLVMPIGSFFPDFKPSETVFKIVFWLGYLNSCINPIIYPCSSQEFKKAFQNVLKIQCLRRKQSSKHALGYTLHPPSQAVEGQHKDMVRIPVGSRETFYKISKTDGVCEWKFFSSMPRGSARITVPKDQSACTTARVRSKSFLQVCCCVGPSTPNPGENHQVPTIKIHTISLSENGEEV
The experiment in a line: Inverse agonist activity at alpha1A adrenoceptor in guinea pig thoracic aorta assessed as inhibition of ca2+-induced IRT at 10 nM after 30 mins. The class given is functional, tissue-based. The essentials: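 Tissue in Krebs equilibrated 1 h at 1 g, then given a single (−)-noradrenaline dose. Washed 1 h in Ca2+-free Krebs with 0.1 mM EDTA, with agonist reapplied until no contraction (internal Ca2+ stores depleted). Antagonist 10 nM for 30 min, then Ca2+ 1.8 mM added. Result is % decrease versus IRT without any agent; mean ± SE, 4–7 experiments.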

In assay [2] the target is T2, Adrenergic receptor alpha-2 (Rattus norvegicus, UniProt P22086+P19328+P22909).
T2 sequence (P22086 whole entry): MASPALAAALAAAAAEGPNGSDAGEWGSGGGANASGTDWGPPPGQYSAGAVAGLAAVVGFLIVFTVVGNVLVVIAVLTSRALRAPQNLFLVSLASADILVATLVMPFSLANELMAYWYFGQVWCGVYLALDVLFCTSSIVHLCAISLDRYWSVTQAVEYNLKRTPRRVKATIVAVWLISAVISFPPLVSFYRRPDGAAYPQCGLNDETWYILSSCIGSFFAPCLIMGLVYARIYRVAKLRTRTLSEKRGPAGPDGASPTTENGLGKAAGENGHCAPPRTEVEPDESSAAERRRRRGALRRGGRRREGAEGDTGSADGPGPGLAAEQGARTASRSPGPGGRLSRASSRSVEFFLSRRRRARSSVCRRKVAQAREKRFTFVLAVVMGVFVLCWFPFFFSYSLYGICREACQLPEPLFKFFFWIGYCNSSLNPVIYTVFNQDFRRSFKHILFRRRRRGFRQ
T2 sequence (P19328 whole entry): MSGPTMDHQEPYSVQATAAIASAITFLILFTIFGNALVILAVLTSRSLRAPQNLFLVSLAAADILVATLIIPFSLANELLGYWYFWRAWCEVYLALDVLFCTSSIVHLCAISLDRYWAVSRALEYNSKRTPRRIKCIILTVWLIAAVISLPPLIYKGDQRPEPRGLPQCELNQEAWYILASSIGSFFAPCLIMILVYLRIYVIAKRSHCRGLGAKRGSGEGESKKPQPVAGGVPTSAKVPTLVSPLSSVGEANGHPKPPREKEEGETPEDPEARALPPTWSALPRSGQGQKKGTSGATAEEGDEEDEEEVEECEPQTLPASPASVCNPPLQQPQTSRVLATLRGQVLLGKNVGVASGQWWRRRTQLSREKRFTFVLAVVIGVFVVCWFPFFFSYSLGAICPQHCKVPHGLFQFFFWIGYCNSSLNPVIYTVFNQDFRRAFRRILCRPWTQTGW
T2 sequence (P22909 whole entry): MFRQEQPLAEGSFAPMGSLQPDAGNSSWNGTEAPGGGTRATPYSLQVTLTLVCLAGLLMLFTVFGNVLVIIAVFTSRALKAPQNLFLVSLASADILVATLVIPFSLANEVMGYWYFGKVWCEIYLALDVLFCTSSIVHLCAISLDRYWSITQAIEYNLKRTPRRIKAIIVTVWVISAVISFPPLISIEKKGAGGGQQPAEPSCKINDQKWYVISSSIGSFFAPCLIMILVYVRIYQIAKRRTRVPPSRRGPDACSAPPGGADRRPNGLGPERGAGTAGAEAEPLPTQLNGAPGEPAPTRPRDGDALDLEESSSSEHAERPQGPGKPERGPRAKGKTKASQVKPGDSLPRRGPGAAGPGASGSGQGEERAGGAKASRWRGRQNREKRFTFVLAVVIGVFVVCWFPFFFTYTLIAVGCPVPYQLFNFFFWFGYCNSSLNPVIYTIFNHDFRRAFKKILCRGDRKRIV
The experiment in a line: Antagonist activity at alpha2 adrenoceptor in Sprague-Dawley rat prostatic vas deferens assessed as suppression of clonidine-mediated inhibition of twitch response after 30 mins. The class given is functional, tissue-based. The essentials: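 Prostatic vas deferens segments (1.5–2 cm) in Krebs at 37 °C, field-stimulated at 0.1 Hz with 3 ms square pulses, 20–40 V. Equilibrated 1 h at 0.35 g resting tension.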

Assay [3] concerns the target T3, Alpha-1A adrenergic receptor (Homo sapiens, UniProt P35348).
T3 sequence (P35348 whole entry): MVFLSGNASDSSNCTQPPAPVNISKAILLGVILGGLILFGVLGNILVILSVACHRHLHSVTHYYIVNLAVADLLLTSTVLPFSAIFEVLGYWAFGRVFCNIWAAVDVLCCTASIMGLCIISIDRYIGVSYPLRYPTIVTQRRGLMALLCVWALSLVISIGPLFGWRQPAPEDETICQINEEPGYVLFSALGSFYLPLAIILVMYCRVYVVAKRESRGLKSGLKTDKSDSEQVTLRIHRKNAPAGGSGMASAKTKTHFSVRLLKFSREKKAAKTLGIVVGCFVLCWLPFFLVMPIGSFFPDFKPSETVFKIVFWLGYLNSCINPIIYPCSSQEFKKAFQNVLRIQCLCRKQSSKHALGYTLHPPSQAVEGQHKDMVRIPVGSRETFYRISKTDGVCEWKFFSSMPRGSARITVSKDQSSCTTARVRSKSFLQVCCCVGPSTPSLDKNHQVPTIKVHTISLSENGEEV
The experiment in a line: Displacement of [3H]prazosin from human cloned alpha1A adrenoceptor expressed in CHO cell membranes after 30 mins by liquid scintillation counter. The gist of the method:
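Membranes incubated 30 min at 25 °C with 0.5 nM [3H]-prazosin ± compound (0.3–1000 nM) in 50 mM buffer, pH 7.7, containing pargyline and 0.1% ascorbic acid. Unlabelled prazosin defined nonspecific binding. GF/B filtration, scintillation counting.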

Assay [4] concerns the target T4, 5-hydroxytryptamine receptor 1A (Rattus norvegicus, UniProt P19327).
T4 sequence (P19327 whole entry): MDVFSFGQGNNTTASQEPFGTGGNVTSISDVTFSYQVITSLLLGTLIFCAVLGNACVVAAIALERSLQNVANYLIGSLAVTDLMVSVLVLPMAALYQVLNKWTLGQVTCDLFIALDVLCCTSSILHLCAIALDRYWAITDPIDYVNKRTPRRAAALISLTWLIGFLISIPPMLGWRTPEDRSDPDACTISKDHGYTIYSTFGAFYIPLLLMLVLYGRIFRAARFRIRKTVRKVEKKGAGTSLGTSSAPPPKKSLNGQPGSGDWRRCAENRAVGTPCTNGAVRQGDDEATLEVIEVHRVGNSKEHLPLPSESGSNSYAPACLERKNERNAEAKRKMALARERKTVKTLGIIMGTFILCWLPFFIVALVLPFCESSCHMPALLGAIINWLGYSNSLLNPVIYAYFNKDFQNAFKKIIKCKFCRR
The experiment in a line: Displacement of [3H]-8-OH-DPAT from 5-HT1A receptor in rat hippocampal membranes after 30 mins by liquid scintillation counting. The class given is cell membranes, Hippocampus, Membrane. The essentials:
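Crude rat hippocampal membranes in Tris-HCl 50 mM, pH 7.7, with pargyline and 4 mM CaCl2. […] Stopped by GF/B filtration, then scintillation counting. Ki from IC50 via Cheng–Prusoff; ≥3 experiments in triplicate.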
Background: Loss of bound radioactivity is the signal in a displacement assay; it reports binding, not function.

The target in assay [5] is T5, Alpha-1D adrenergic receptor (Homo sapiens, UniProt P25100).
T5 sequence (P25100 whole entry): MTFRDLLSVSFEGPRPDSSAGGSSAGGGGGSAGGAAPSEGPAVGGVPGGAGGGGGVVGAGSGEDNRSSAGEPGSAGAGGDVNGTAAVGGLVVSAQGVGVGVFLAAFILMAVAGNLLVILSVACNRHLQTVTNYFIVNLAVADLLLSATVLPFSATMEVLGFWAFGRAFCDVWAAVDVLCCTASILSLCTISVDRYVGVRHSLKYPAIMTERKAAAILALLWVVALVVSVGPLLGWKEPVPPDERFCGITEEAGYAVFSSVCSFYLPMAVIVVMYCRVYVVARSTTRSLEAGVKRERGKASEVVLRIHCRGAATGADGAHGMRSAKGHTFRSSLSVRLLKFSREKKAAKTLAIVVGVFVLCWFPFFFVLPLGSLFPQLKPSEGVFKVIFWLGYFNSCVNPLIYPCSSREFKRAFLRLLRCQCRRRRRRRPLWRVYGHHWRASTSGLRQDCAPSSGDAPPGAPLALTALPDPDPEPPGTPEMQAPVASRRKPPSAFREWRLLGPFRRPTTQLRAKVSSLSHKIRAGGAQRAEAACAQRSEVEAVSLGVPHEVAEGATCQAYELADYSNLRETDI
Nature of the assay: Displacement of [3H]prazosin from human cloned alpha1D adrenoceptor expressed in CHO cell membranes after 30 mins by liquid scintillation counter.

In assay [6] the target is T6, Alpha-1B adrenergic receptor (Homo sapiens, UniProt P35368).
T6 sequence (P35368 whole entry): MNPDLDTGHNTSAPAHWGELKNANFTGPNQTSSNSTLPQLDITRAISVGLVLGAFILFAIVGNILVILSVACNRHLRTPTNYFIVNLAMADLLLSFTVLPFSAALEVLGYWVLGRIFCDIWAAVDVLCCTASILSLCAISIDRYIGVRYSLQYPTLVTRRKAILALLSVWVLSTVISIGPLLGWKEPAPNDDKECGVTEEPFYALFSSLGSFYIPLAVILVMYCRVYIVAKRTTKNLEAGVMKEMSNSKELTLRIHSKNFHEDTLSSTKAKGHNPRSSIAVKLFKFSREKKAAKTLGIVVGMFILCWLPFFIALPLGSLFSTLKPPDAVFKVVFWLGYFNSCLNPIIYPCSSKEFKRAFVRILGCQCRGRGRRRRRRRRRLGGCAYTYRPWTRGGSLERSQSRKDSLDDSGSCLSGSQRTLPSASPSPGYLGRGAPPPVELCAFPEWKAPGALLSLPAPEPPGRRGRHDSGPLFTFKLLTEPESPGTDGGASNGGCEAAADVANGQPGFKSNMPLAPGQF
The experiment in a line: Displacement of [3H]prazosin from human cloned alpha1B adrenoceptor expressed in CHO cell membranes after 30 mins by liquid scintillation counter.

Regarding `COc1cccc(OC)c1OCCNC[C@H]1COc2ccccc2O1.Cl`, the inhibition (in general, how much of the control response was suppressed) in assay [1] was determined as 84%. For the same molecule, the pA2 (as a rule, a measure of antagonist potency on a negative log scale) in assay [2] is on record as 6.92.

In the case of `COc1cccc(OC)c1OCCNC[C@@H]1COc2c(OC)cccc2O1`, the Ki (usually a dissociation constant, usually derived from enzyme kinetics or from competition with a known ligand) in assay [3] was 813 nM; in assay [4], 123 nM; in assay [5], 263 nM; in assay [6], 646 nM.

With `COc1cccc(OC)c1OCCNC[C@@H]1COc2cccc(Cl)c2O1`, the Ki is 5.62 nM in assay [3], 17.4 nM in assay [4], 3.98 nM in assay [5] and 33.9 nM in assay [6].

For the molecule `COc1cccc(OC)c1OCCNC[C@@H]1COc2cccc(O)c2O1`, the Ki was 66.1 nM in assay [3], 17.4 nM in assay [4], 324 nM in assay [5] and 398 nM in assay [6].

With `COc1cccc(OC)c1OCCNC[C@@H]1COc2cccc(OC)c2O1`, the Ki was 16.6 nM in assay [3], 12.9 nM in assay [4], 16.6 nM in assay [5] and 79.4 nM in assay [6].

With `COc1cccc(OC)c1OCCNC[C@@H]1COc2cccc(F)c2O1`, the Ki in assay [3] is 18.2 nM; in assay [4], 31.6 nM; in assay [5], 7.41 nM; in assay [6], 102 nM.
